From ChEMBL document CHEMBL1821687, “Discovery, synthesis, and biological evaluation of novel SMN protein modulators” (J Med Chem, 2011)
Each block holds one compound with its values, some of them ahead of it. The source made the active and inactive calls. The rule behind the calls is not given here.

Key:
[1] = system: Brain; assay: Drug level in Swiss albino mouse brain at 30 mg/kg, po after 8 hrs; format: ADME, organism-based; parameters: dose 30 mg/kg, route oral; settings: in vivo
How it was run: (§1)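 Male Swiss Albino mice received a single 30 mg/kg oral gavage dose. Compound levels were measured in plasma and brain over time, and PK parameters were derived from the concentration–time data.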

[2] = system: Brain; assay: AUClast in brain of Swiss albino mouse at 30 mg/kg, po; format: ADME, organism-based; parameters: time 0 - last, dose 30 mg/kg, route oral; settings: in vivo; how it was run: as §1
[3] = system: Caco-2; assay: Apparent permeability from basolateral side to apical side of human Caco2 cells at 10 uM; format: ADME, cell-based; settings: caco-2, 10 µM
[4] = Plasma concentration in Swiss albino mouse at 30 mg/kg, po after 2 hrs; format: ADME, organism-based; parameters: dose 30 mg/kg, route oral; how it was run: as §1
[5] = system: Plasma; assay: Free plasma concentration in Swiss albino mouse at 30 mg/kg, po after 0.5 hr; format: ADME, organism-based; parameters: dose 30 mg/kg, route oral; settings: in vivo
[6] = Plasma concentration in Swiss albino mouse at 30 mg/kg, po after 8 hrs; format: ADME, organism-based; parameters: dose 30 mg/kg, route oral; how it was run: as §1
[7] = Plasma concentration in Swiss albino mouse at 30 mg/kg, po after 0.083 hrs; format: ADME, organism-based; parameters: dose 30 mg/kg, route oral
[8] = target: T1, Luciferin 4-monooxygenase (Luciola lateralis, UniProt Q01158); assay: Inhibition of fire fly luciferase; parameters: species or system Aquatica lateralis; settings: read-out: IC50
T1 sequence (Q01158 whole entry): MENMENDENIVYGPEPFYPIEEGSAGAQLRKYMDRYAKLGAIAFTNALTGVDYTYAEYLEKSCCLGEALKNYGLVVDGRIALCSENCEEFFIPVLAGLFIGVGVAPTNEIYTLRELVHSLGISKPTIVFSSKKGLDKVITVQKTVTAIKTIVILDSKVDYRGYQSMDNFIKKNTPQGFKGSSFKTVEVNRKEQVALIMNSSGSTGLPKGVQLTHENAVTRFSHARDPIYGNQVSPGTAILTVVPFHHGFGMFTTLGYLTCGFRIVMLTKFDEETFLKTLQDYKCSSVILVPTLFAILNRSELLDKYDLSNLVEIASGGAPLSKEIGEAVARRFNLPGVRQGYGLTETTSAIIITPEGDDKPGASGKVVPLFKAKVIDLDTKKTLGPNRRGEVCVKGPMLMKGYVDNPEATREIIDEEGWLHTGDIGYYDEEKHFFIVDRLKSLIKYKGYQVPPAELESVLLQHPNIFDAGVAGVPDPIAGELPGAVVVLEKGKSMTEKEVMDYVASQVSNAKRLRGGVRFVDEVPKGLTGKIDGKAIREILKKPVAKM

[9] = system: Plasma; assay: Free plasma concentration in Swiss albino mouse at 30 mg/kg, po after 0.083 hr; format: ADME, organism-based; parameters: dose 30 mg/kg, route oral; settings: in vivo
[10] = Plasma protein binding in Swiss albino mouse at 30 mg/kg, po; format: ADME, organism-based; parameters: dose 30 mg/kg, route oral; settings: read-out: PPB (converted)
[11] = Plasma concentration in Swiss albino mouse at 30 mg/kg, po after 4 hrs; format: ADME, organism-based; parameters: dose 30 mg/kg, route oral; how it was run: as §1
[12] = system: Brain; assay: AUC (infinity) in brain of Swiss albino mouse at 30 mg/kg, po; format: ADME, organism-based; parameters: time infinity, dose 30 mg/kg, route oral; settings: in vivo; how it was run: as §1
[13] = system: Brain; assay: Drug level in Swiss albino mouse brain at 30 mg/kg, po after 12 hrs; format: ADME, organism-based; parameters: dose 30 mg/kg, route oral; settings: in vivo; how it was run: as §1
[14] = system: Brain; assay: Drug level in Swiss albino mouse brain at 30 mg/kg, po after 4 hrs; format: ADME, organism-based; parameters: dose 30 mg/kg, route oral; settings: in vivo; how it was run: as §1
[15] = system: Plasma; assay: AUClast in plasma of Swiss albino mouse at 30 mg/kg, po; format: ADME, organism-based; parameters: time 0 - last, dose 30 mg/kg, route oral; settings: in vivo; how it was run: as §1
[16] = system: Plasma; assay: Free plasma concentration in Swiss albino mouse at 30 mg/kg, po after 1 hr; format: ADME, organism-based; parameters: dose 30 mg/kg, route oral; settings: in vivo
[17] = system: Plasma; assay: Half-life in plasma of Swiss albino mouse at 30 mg/kg, po; format: ADME, organism-based; parameters: dose 30 mg/kg, route oral; settings: in vivo; how it was run: as §1
[18] = system: Plasma; assay: Tmax in plasma of Swiss albino mouse at 30 mg/kg, po; format: ADME, organism-based; parameters: dose 30 mg/kg, route oral; settings: in vivo; how it was run: as §1
[19] = system: Brain; assay: Drug level in Swiss albino mouse brain at 30 mg/kg, po after 2 hrs; format: ADME, organism-based; parameters: dose 30 mg/kg, route oral; settings: in vivo; how it was run: as §1
[20] = system: Brain; assay: Drug level in Swiss albino mouse brain at 30 mg/kg, po after 24 hrs; format: ADME, organism-based; parameters: dose 30 mg/kg, route oral; settings: in vivo; how it was run: as §1
[21] = Plasma concentration in Swiss albino mouse at 30 mg/kg, po after 0.5 hrs; format: ADME, organism-based; parameters: dose 30 mg/kg, route oral; how it was run: as §1
[22] = system: Liver; assay: Half-life in mouse liver microsome at 1 uM; format: ADME; settings: microsomes
[23] = system: Brain; assay: Half-life in brain of Swiss albino mouse at 30 mg/kg, po; format: ADME, organism-based; parameters: dose 30 mg/kg, route oral; settings: in vivo; how it was run: as §1
[24] = Plasma concentration in Swiss albino mouse at 30 mg/kg, po after 1 hr; format: ADME, organism-based; parameters: dose 30 mg/kg, route oral; how it was run: as §1
[25] = system: Plasma; assay: Free plasma concentration in Swiss albino mouse at 30 mg/kg, po after 0.25 hr; format: ADME, organism-based; parameters: dose 30 mg/kg, route oral; settings: in vivo
[26] = system: Plasma; assay: Cmax in plasma of Swiss albino mouse at 30 mg/kg, po; format: ADME, organism-based; parameters: dose 30 mg/kg, route oral; settings: in vivo; how it was run: as §1
[27] = system: Brain; assay: Tmax in brain of Swiss albino mouse at 30 mg/kg, po; format: ADME, organism-based; parameters: dose 30 mg/kg, route oral; settings: in vivo; how it was run: as §1
[28] = system: Plasma; assay: Free plasma concentration in Swiss albino mouse at 30 mg/kg, po after 8 hrs; format: ADME, organism-based; parameters: dose 30 mg/kg, route oral; settings: in vivo
[29] = Plasma concentration in Swiss albino mouse at 30 mg/kg, po after 12 hrs; format: ADME, organism-based; parameters: dose 30 mg/kg, route oral; how it was run: as §1
[30] = system: Caco-2; assay: Apparent permeability from apical side to basolateral side of human Caco2 cells at 10 uM; format: ADME, cell-based; settings: caco-2, 10 µM
[31] = Plasma concentration in Swiss albino mouse at 30 mg/kg, po after 24 hrs; format: ADME, organism-based; parameters: dose 30 mg/kg, route oral; how it was run: as §1
[32] = target: Survival motor neuron protein (Homo sapiens) (UniProt Q16637); assay: Activation of SMN expressed in HEK293 cells assessed as concentration required to reach 50% of maximum luciferase signal by SMN2-promotor driven luciferase reporter gene assay; format: cell-based
How it was run: (§2)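 HEK-293 cells stably carrying the SMN2 reporter construct, kept in DMEM with 10% FCS, glutamax, pyruvate, pen/strep and 200 µg/mL hygromycin, and assayed without hygromycin. 2,000 cells/well were plated and adhered overnight at 37 °C, 5% CO2. Compounds were added as a 7-point titration, 50 µM to 25 nM final, in 0.46% DMSO, for 30–36 h. OneGlo luminescence was normalized to 4.5 mM sodium butyrate (100%) and DMSO (0%).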

[33] = system: Brain; assay: Drug level in Swiss albino mouse brain at 30 mg/kg, po after 0.25 hr; format: ADME, organism-based; parameters: dose 30 mg/kg, route oral; settings: in vivo; how it was run: as §1
[34] = target: Survival motor neuron protein (Homo sapiens) (UniProt Q16637); assay: Activation of SMN in human fibroblast cells obtained from type 1 SMA patients assessed as protein punctuate bodies per 100 nuclei at 37 to 1000 nM relative to control; format: cell-based
[35] = system: Plasma; assay: Free plasma concentration in Swiss albino mouse at 30 mg/kg, po after 4 hrs; format: ADME, organism-based; parameters: dose 30 mg/kg, route oral; settings: in vivo
[36] = Plasma concentration in Swiss albino mouse at 30 mg/kg, po after 0.25 hrs; format: ADME, organism-based; parameters: dose 30 mg/kg, route oral; how it was run: as §1
[37] = system: Plasma; assay: AUC (infinity) in plasma of Swiss albino mouse at 30 mg/kg, po; format: ADME, organism-based; parameters: dose 30 mg/kg, route oral, time infinity; settings: in vivo; how it was run: as §1
[38] = system: Plasma; assay: Free plasma concentration in Swiss albino mouse at 30 mg/kg, po after 24 hrs; format: ADME, organism-based; parameters: dose 30 mg/kg, route oral; settings: in vivo
[39] = system: Brain; assay: Cmax in brain of Swiss albino mouse at 30 mg/kg, po; format: ADME, organism-based; parameters: dose 30 mg/kg, route oral; settings: in vivo; how it was run: as §1
[40] = system: Plasma; assay: Free plasma concentration in Swiss albino mouse at 30 mg/kg, po after 2 hrs; format: ADME, organism-based; parameters: dose 30 mg/kg, route oral; settings: in vivo
[41] = system: Brain; assay: Drug level in Swiss albino mouse brain at 30 mg/kg, po after 1 hr; format: ADME, organism-based; parameters: dose 30 mg/kg, route oral; settings: in vivo; how it was run: as §1
[42] = Ratio of AUC in brain to AUC in plasma in Swiss albino mouse at 30 mg/kg, po; format: ADME, organism-based; parameters: dose 30 mg/kg, route oral; settings: brain and plasma
How it was run: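 Single oral gavage dose of 30 mg/kg given to male Swiss Albino mice; compound concentrations measured in both plasma and brain, from which brain and plasma exposure parameters were derived; animals observed for behavioural disturbance throughout the study.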

[43] = target: Survival motor neuron protein (Homo sapiens) (UniProt Q16637); assay: Activation of SMN expressed in HEK293 cells assessed as rate of induction by SMN2-promotor driven luciferase reporter gene assay relative to basal level; format: cell-based; parameters: concentration or dose not given beside the values; how it was run: as §2
[44] = system: Brain; assay: Drug level in Swiss albino mouse brain at 30 mg/kg, po after 0.5 hr; format: ADME, organism-based; parameters: dose 30 mg/kg, route oral; settings: in vivo; how it was run: as §1
[45] = system: Brain; assay: Drug level in Swiss albino mouse brain at 30 mg/kg, po after 0.083 hr; format: ADME, organism-based; parameters: dose 30 mg/kg, route oral; settings: in vivo
[46] = system: Plasma; assay: Free plasma concentration in Swiss albino mouse at 30 mg/kg, po after 12 hrs; format: ADME, organism-based; parameters: dose 30 mg/kg, route oral; settings: in vivo
[47] = target: Survival motor neuron protein (Homo sapiens) (UniProt Q16637); assay: Activation of SMN in human fibroblast cells obtained from type 1 SMA patients assessed as protein punctuate bodies per 100 nuclei at 37 to 3000 nM; format: cell-based
How it was run: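 Type I SMA patient fibroblasts (3813 line) were treated with 37–3000 nM compound for 3 days. Gems were then counted per 100 nuclei.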

Survival motor neuron protein (Homo sapiens), sequence (Q16637 whole entry): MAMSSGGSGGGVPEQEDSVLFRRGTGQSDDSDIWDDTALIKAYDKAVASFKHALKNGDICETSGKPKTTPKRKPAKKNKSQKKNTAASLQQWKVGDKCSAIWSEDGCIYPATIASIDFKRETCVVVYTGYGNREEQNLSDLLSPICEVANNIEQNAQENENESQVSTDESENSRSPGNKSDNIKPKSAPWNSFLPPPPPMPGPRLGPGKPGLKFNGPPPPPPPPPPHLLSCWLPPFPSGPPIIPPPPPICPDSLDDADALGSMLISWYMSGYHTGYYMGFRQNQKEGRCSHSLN

Compound: O=C(O)C1CCN(c2ncc(-c3ccc4c(c3)OCCCO4)s2)CC1
Drug uptake [1]: 0.32 µmol/kg | AUClast [2]: 2167 ng·h/mL | Papp [3]: 44.1 ×10⁻⁶ cm/s | concentration at 2 h [4]: 16.6 µM | Cp(f) [5]: 2.1 µM | concentration at 8 h [6]: 12.6 µM | concentration at 0.083 h [7]: 44.4 µM | IC50 [8]: 5 nM | Cp(f) [9]: 2.26 µM | fraction unbound [10]: 0.051 | concentration at 4 h [11]: 10.8 µM | AUC [12]: 3115 ng·h/mL | Drug uptake [13]: 0.13 µmol/kg | Drug uptake [14]: 0.36 µmol/kg | AUClast [15]: 77768 ng·h/mL | Cp(f) [16]: 1.07 µM | t1/2 [17]: 670.8 min | Tmax [18]: 4.98 min | Drug uptake [19]: 0.43 µmol/kg | Drug uptake [20]: 0.13 µmol/kg | concentration at 0.5 h [21]: 41.1 µM | t1/2 [22]: > 60 min | t1/2 [23]: 821.4 min | concentration at 1 h [24]: 21 µM | Cp(f) [25]: 2.13 µM | Cmax [26]: 44.4 µM | Tmax [27]: 15 min | Cp(f) [28]: 0.64 µM | concentration at 12 h [29]: 4.57 µM | Papp [30]: 33.8 ×10⁻⁶ cm/s | concentration at 24 h [31]: 4.36 µM | Activity [32]: 0.012 µM | Drug uptake [33]: 1.23 µmol/kg | Activity [34]: 80% | Cp(f) [35]: 0.55 µM | concentration at 0.25 h [36]: 41.7 µM | AUC [37]: 103094 ng·h/mL | Cp(f) [38]: 0.22 µM | Cmax [39]: 1.23 µmol/kg | Cp(f) [40]: 0.85 µM | Drug uptake [41]: 0.59 µmol/kg | Kp [42]: 0.028 | Activity [43]: 325% | Drug uptake [44]: 1.14 µmol/kg | Drug uptake [45]: 0.48 µmol/kg | Cp(f) [46]: 0.23 µM

Papp [3]: 9.9 ×10⁻⁶ cm/s | IC50 [8]: 3200 nM | t1/2 [22]: 30 min | Papp [30]: 13.1 ×10⁻⁶ cm/s
Compound: NC(=O)C1CCN(c2ncc(-c3ccc4c(c3)OCCCO4)s2)CC1
Activity [32]: 0.038 µM | Activity [47]: inactive | Activity [43]: 370%
